Screening results deposited in PubChem by Broad Institute.
Rows were chosen to be rich in hits. Some 5.9% of all compounds tested hit in one or more screens of this group.
T cruzi growth-1 – T. cruzi intracellular proliferation inhibitors, primary screen, cell-based, beta-gal Tulahuen parasites, NIH3T3 host, luminescence | T. cruzi beta-gal in NIH3T3, GalScreen luminescence, 90 h | inhibition, % at 8.34 µM | 5.9% of 77,000 active | AID 624255, 2012;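 active means mean inhibition above about 93%, with at least 55% of replicates each passing it, limit read from the data, passing the limit was not always enough; inconclusive means only one of those two conditions holds; inactive means neither condition holds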
IDH1 mut inh – inhibitors of IDH1 R132H reductase, primary screen, biochemical, plate reader, single point | Isocitrate dehydrogenase [NADP] cytoplasmic (Homo sapiens), O75874 | diaphorase/resazurin fluorescence, 60 min | inhibition, % at 10 µM | 0.18% of 70,000 active | AID 624101, 2012; in the data active means inhibition above about 34%; inconclusive means no clear call, values can overlap the other calls; inactive means below about 11%
Target sequence (O75874 whole entry R132H): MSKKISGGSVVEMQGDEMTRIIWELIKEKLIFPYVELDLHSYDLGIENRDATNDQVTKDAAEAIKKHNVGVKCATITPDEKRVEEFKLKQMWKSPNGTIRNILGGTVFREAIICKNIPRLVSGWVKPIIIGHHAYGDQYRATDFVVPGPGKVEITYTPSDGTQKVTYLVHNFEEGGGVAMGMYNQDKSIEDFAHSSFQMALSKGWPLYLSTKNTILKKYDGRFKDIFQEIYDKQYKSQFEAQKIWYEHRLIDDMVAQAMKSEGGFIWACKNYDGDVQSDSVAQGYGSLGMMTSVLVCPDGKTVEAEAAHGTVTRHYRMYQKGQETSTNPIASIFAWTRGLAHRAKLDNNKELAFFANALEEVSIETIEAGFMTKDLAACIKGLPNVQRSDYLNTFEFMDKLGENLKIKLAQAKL
Pf Dd2 inh – P. falciparum Dd2 growth inhibitors, primary screen, SYBR Green fluorescence, single dose replicates. 72 h; active compounds read low. activity change, % at 10 µM. 2.3% of 94,000 active. AID 1159554, 2015; in the data active means activity change below about -80%; inconclusive means no clear call, values can overlap the other calls
KDM4C inh – inhibitors of GASC-1 (KDM4C) histone demethylase, primary screen, biochemical, single concentration HTS; inhibition, % at 12.5 µM; 0.15% of 96,000 active; AID 720574, 2013; GST-KDM4C 2-372, H3K9me3 peptide, LANCE TR-FRET;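 active means mean replicate inhibition above about 25%, with at least 55% of replicates also reaching it, limit read from the data, passing the limit was not always enough; inconclusive means only one of those two conditions met; inactive means neither condition met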
Target sequence (Q9H3R0 2-372 limits assumed): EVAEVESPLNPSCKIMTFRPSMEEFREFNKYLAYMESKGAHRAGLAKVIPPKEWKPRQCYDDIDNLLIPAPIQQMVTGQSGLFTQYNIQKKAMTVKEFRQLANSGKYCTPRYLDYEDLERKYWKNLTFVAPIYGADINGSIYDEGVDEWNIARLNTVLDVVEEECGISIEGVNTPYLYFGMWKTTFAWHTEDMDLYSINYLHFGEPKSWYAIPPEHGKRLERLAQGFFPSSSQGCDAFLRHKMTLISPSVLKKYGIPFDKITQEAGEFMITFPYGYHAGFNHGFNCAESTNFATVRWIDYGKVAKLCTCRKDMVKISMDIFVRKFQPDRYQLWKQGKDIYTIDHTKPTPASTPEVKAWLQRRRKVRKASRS
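Test system – GST-tagged GASC-1 (JMJD2C) catalytic fragment, aa 2-372 · Medium – HEPES buffer, pH 7.5, plus ascorbate · Reagent – H3K9me3 peptide with Fe(II)/2OG · Compound – one test concentration per compound · Timing – 30 min reaction, 60 min detection, RT · Technique – TR-FRET with Eu antibody and ULight streptavidin, EDTA stop · Read-out basis – inhibition from TR-FRET ratio decrease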
T cruzi growth-2 – T. cruzi intracellular proliferation inhibitors, confirmation, cell-based, NIH3T3 host, beta-gal parasite, luminescence, cherry-pick; T. cruzi beta-gal in NIH3T3, GalScreen luminescence, 90 h; inhibition, % at 8.35 µM; shares compounds with T cruzi growth-1; 72% of 5,600 active;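 active means mean replicate inhibition above about 95% and at least 55% of replicates individually reaching it, limit read from the data; inconclusive means only one of the two criteria is met; inactive means neither criterion is met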
T cruzi growth-3 – inhibitors of intracellular T. cruzi replication, confirmation, NIH3T3 host cells, beta-gal parasites, cherry-pick, set 2; 21% of 5,600 active; shares compounds with T cruzi growth-1; T. cruzi beta-gal in NIH3T3, GalScreen luminescence, 90 h; inhibition, % at 2.09 µM;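 active means mean inhibition above about 95%, with at least 55% of replicates also reaching it, limit read from the data; inconclusive means meets just one of the two conditions; inactive means meets neither condition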
NIH3T3 tox – cytotoxicity in mouse NIH/3T3 fibroblasts, confirmation, cytotoxicity control for T. cruzi proliferation inhibitor project, cell-based, cherry-pick, single point; shares compounds with T cruzi growth-1; NIH/3T3 viability, CellTiter-Glo ATP luminescence, 90 h; cytotoxicity (signal decrease), % at 8.35 µM; 14% of 5,600 active;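 active means mean signal decrease across replicates above about 35% based on untreated-well scatter, with enough replicates individually passing, limit read from the data; inconclusive means no rule stated though some were filed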
NIH3T3 tox 2 – NIH/3T3 fibroblast cytotoxicity, confirmation, cytotoxicity control, cell-based, cherry-pick, single point, set 2; 56% of 5,600 active; shares compounds with T cruzi growth-1; AID 651744, 2012; inhibition, % at 24.9 µM; NIH/3T3 viability, CellTiter-Glo ATP luminescence, 90 h;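 active means mean loss of cell viability signal at or above a set limit, and enough replicates individually reaching it; inconclusive means meets only the mean limit or only the replicate share; inactive means meets neither condition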
Each line names hits and unclear results; the compound was inactive in the other large screens (follow-up assays come after a bar, where shown).

C[C@H](CO)N1C[C@H](C)[C@@H](CN(C)Cc2ccc(Cl)c(Cl)c2)Oc2ccc(NS(C)(=O)=O)cc2CC1=O	T cruzi growth-1 inconclusive | T cruzi growth-2 114.8 | T cruzi growth-3 inactive | NIH3T3 tox inactive | NIH3T3 tox 2 100.3
C[C@@H]1CCCCO[C@H](CN(C)Cc2ccc(C(F)(F)F)cc2)[C@H](C)CN([C@H](C)CO)C(=O)c2cc(NC(=O)C3CCCCC3)ccc2O1	T cruzi growth-1 inconclusive (no result: IDH1 mut inh) | T cruzi growth-2 96.5 | T cruzi growth-3 110.1 | NIH3T3 tox inactive | NIH3T3 tox 2 inactive
Nc1cc(N)nc(SCC(=O)N2CCN(c3ccc(Cl)cc3)CC2)n1	none (no result: T cruzi growth-1, Pf Dd2 inh, KDM4C inh)
Cc1ccc(S(=O)(=O)N(C)C[C@H]2OCCCC[C@H](C)Oc3ccc(NC(=O)Nc4ccccc4)cc3C(=O)N([C@@H](C)CO)C[C@@H]2C)cc1	T cruzi growth-1 111, Pf Dd2 inh -83 | T cruzi growth-2 101 | T cruzi growth-3 107 | NIH3T3 tox inactive | NIH3T3 tox 2 inactive
O=C(c1cccc(F)c1)N1CC[C@@H]2[C@H]1c1cc(C#Cc3ccc(F)cc3)ccc1N[C@@H]2CO	T cruzi growth-1 114 (no result: IDH1 mut inh) | T cruzi growth-2 108 | T cruzi growth-3 inactive | NIH3T3 tox inactive | NIH3T3 tox 2 79
C[C@@H]1CCCCO[C@@H](CN(C)Cc2ccc(C(F)(F)F)cc2)[C@H](C)CN([C@@H](C)CO)C(=O)c2cc(NC(=O)C3CCCCC3)ccc2O1	T cruzi growth-1 113.8 | T cruzi growth-2 102.2 | T cruzi growth-3 111.7 | NIH3T3 tox inactive | NIH3T3 tox 2 inactive
COc1ccc(NC(=O)N(C)C[C@H]2Oc3cc(-c4ccncc4)ccc3S(=O)(=O)N([C@H](C)CO)C[C@@H]2C)cc1	none
CC(C)C(C(=O)O)N1C(=O)/C(=C/c2ccccc2)SC1=S (stereo not given)	none (no result: T cruzi growth-1, Pf Dd2 inh, KDM4C inh)
O=C(NO)c1ccc(C(=O)N/N=C/c2ccccc2[N+](=O)[O-])cc1	none (no result: T cruzi growth-1, Pf Dd2 inh, KDM4C inh)
O=C(CCCCC(=O)N/N=C/c1coc2ccccc2c1=O)NO	none (no result: T cruzi growth-1, Pf Dd2 inh, KDM4C inh)
C[C@@H]1CN([C@H](C)CO)C(=O)c2cc(NC(=O)c3ccccc3)ccc2O[C@@H](C)CCCCO[C@@H]1CN(C)S(=O)(=O)c1ccccc1	none (no result: IDH1 mut inh)
COc1ccc2c(c1OC)OC[C@@H](c1ccc(OC)c(OC)c1OC)C2	none (no result: T cruzi growth-1, Pf Dd2 inh, KDM4C inh)
C[C@@H]1CN([C@@H](C)CO)C(=O)c2cccc(NC(=O)CCCCCC(=O)Nc3ccccc3N)c2O[C@@H]1CN(C)Cc1ccncc1	none (no result: T cruzi growth-1)
CC1(O)CC(=O)c2c(ccc3c2C(=O)c2cccc(O)c2C3=O)C1 (stereo not given)	none (no result: T cruzi growth-1, Pf Dd2 inh, KDM4C inh)
C[C@@H]1CN([C@H](C)CO)C(=O)c2cc(NC(=O)Nc3ccc(C(F)(F)F)cc3)ccc2O[C@@H](C)CCCCO[C@H]1CN(C)Cc1ccc2c(c1)OCO2	T cruzi growth-1 inconclusive | T cruzi growth-2 inconclusive | T cruzi growth-3 103 | NIH3T3 tox inactive | NIH3T3 tox 2 104
CCCNC(=O)[C@@H]1[C@@H](CO)[C@@H]2Cn3c(ccc(-c4cccc(OC)c4)c3=O)[C@H]1N2CCC	T cruzi growth-1 100.2 (no result: IDH1 mut inh) | T cruzi growth-2 inactive | T cruzi growth-3 inactive | NIH3T3 tox inactive | NIH3T3 tox 2 inactive
O=C(Nc1cccc(F)c1)N1CCCCN2[C@@H](CO)[C@H](c3ccc(C#CC4CC4)cc3)[C@@H]2C1	T cruzi growth-1 inconclusive (no result: IDH1 mut inh) | T cruzi growth-2 inactive | T cruzi growth-3 102 | NIH3T3 tox 105 | NIH3T3 tox 2 106
C[C@@H]1CN([C@@H](C)CO)C(=O)c2cc(NS(=O)(=O)c3ccc(Cl)cc3)ccc2O[C@@H](C)CCCCO[C@@H]1CN(C)Cc1ccccc1	T cruzi growth-1 100.3 (no result: IDH1 mut inh) | T cruzi growth-2 inactive | T cruzi growth-3 inactive | NIH3T3 tox inactive | NIH3T3 tox 2 105.5
COc1ccc(C#Cc2cnc3c(c2)C(=O)N([C@H](C)CO)C[C@@H](C)[C@@H](CN(C)C(=O)c2ccccc2F)O3)cc1	none
C[C@@H]1CN([C@@H](C)CO)C(=O)c2cc(C#CCN(C)C)cnc2O[C@@H]1CN(C)Cc1ccc(-c2ccccc2)cc1	T cruzi growth-1 112 (no result: IDH1 mut inh, Pf Dd2 inh) | T cruzi growth-2 110 | T cruzi growth-3 107 | NIH3T3 tox 47 | NIH3T3 tox 2 105
COc1ccc(S(=O)(=O)Nc2ccc3c(c2)C(=O)N([C@@H](C)CO)C[C@@H](C)[C@H](CN(C)S(=O)(=O)c2ccc(Cl)cc2)OCCCC[C@H](C)O3)cc1	T cruzi growth-1 100 | T cruzi growth-2 108 | T cruzi growth-3 inactive | NIH3T3 tox inactive | NIH3T3 tox 2 inactive
O=C(Cn1nnc(-c2ccccc2)n1)Nc1ccccc1C(=O)O	none (no result: T cruzi growth-1, Pf Dd2 inh, KDM4C inh)
O=C(COc1ccc(C2CCCCC2)cc1)Nc1cccc(-c2nc3ncccc3o2)c1	none (no result: T cruzi growth-1, Pf Dd2 inh, KDM4C inh)
O=C(C[C@H]1C[C@H]2c3cc(NC(=O)NC4CCCC4)ccc3O[C@H]2[C@@H](CO)O1)NCc1ccc(Cl)cc1	T cruzi growth-1 105 | T cruzi growth-2 inactive | T cruzi growth-3 inactive | NIH3T3 tox inactive | NIH3T3 tox 2 inactive
O=C(Nc1cccc(F)c1)N1CCCCN2[C@@H](CO)[C@H](c3ccc(-c4ccccc4F)cc3)[C@@H]2C1	T cruzi growth-1 109.8 (no result: IDH1 mut inh) | T cruzi growth-2 99.1 | T cruzi growth-3 inactive | NIH3T3 tox 81.8 | NIH3T3 tox 2 106.6
O=C(COc1ccc(Cl)cc1Cl)Nc1ccccc1[N+](=O)[O-]	none (no result: T cruzi growth-1, Pf Dd2 inh, KDM4C inh)
O=C(Nc1cccc(F)c1)N1CCCCN2[C@H](CO)[C@@H](c3ccc(-c4ccccc4F)cc3)[C@H]2C1	T cruzi growth-1 107.9 (no result: IDH1 mut inh) | T cruzi growth-2 inactive | T cruzi growth-3 106.5 | NIH3T3 tox 74.6 | NIH3T3 tox 2 105.0
C[C@@H]1CN([C@H](C)CO)S(=O)(=O)c2ccc(C#CCN(C)C)cc2O[C@H]1CN(C)Cc1ccccc1F	T cruzi growth-1 110 | T cruzi growth-2 106 | T cruzi growth-3 inactive | NIH3T3 tox 61 | NIH3T3 tox 2 106
COc1ccc(NC(=O)Nc2ccc3c(c2)CC(=O)N([C@H](C)CO)C[C@@H](C)[C@@H](CN(C)Cc2ccc(C(=O)Nc4ccccc4N)cc2)O3)cc1	none (no result: T cruzi growth-1)
C[C@@H]1CCCCO[C@@H](CN(C)C(=O)Nc2ccc(C(F)(F)F)cc2)[C@H](C)CN([C@H](C)CO)C(=O)c2cc(NS(=O)(=O)c3ccc(Cl)cc3)ccc2O1	T cruzi growth-1 inconclusive | T cruzi growth-2 inactive | T cruzi growth-3 118 | NIH3T3 tox inactive | NIH3T3 tox 2 inactive
